Screens: PubChem, several laboratories
GalR3 antag = human GalR3 antagonism; O60755; HEK293 GalR3-CNG cAMP membrane potential fluorescence; galR3 body fused to GalR1 C-terminus; inhibition, % at 3 µM; actives 0.44% (n = 360,000); AID 651719;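 active = inhibition above the screen-wide average plus 3 SD, cut at about 13% in these data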;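 note: forskolin and galanin both at EC90 stimulate the cells; cAMP rise reported by CNG channel membrane potential dye signal; 0% = forskolin plus galanin with DMSO and 100% = forskolin alone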
GAA850 FXN act = activators of GAA850 frataxin (FXN) promoter. activation, % at 6 µM. actives 0.56% (n = 360,000). HEK293 lucGAA850 FXN promoter luciferase reporter, 24 h; percent of 10 µM SAHA response;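 active = activation above the average of all compounds screened plus 3 SD, cutoff fixed separately per campaign, cut at about 7.5% in these data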;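 note: 0% = DMSO wells and 100% = 10 µM SAHA wells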
NR2E3 ag-1 = human photoreceptor-specific nuclear receptor agonism | Q9Y5X4 | CHO-S Gal4-NCOR/VP16-NR2E3 two-hybrid, luciferase | inhibition of corepressor binding, % at 3.98 µM | actives 0.35% (n = 360,000);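 active = inhibition above the mean of all tested compounds plus 3 SD, cut at about 70% in these data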;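 note: 0% = DMSO with NR2E3 transfected cells and 100% = cells lacking NR2E3 construct; higher means lower luciferase signal from less NR2E3 corepressor binding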
Target sequence (Q9Y5X4 whole entry, looked up, the tested form may be a part): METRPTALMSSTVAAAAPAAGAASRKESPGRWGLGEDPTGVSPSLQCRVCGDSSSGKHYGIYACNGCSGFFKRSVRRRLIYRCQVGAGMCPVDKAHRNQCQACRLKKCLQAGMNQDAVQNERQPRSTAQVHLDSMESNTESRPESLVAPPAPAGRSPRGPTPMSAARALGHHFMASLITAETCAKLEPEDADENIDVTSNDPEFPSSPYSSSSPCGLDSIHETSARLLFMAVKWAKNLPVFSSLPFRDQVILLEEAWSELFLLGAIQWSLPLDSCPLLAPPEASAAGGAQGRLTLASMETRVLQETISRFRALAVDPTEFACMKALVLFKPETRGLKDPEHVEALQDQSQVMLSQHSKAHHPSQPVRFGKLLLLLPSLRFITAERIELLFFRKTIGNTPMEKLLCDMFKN
HIV Env fusion = blocks HIV Env-driven cell-cell fusion; HeLa-JRFL Env/CEM21 cell fusion, luciferase; inhibition, % at 12.3 µM; AID 651610; actives 1.1% (n = 360,000);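 active = mean replicate inhibition score of at least 50 and every replicate individually at or above 50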;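 note: 0% = plate neutral controls and 100% = maraviroc near 300 nM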
NR2E3 ag-2 = NR2E3 (human) agonism; Q9Y5X4; GST-NR2E3/biotin-RetCOR TR-FRET, 1536-well; inhibition of corepressor binding, % at 4.78 µM; actives 0.12% (n = 320,000); AID 2300;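 active = percent inhibition above the cutoff of mean plus 3 SD of all tested compounds, set per screening campaign, cut at about 20% in these data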;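 note: 0% = DMSO wells and 100% = biotin wells as full block of FRET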
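Format: 1536-well format; test system: GST-NR2E3 and biotin-RetCOR proteins; read-out basis: percent inhibition of TR-FRET ratio; timing: 5 h incubation at 4 °C; detection: time-resolved FRET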
V-ATPase pHluor = alters yeast V-ATPase proton transport. S. cerevisiae, pHLuorin cytosolic pH fluorescence. response, % at 10 µM. actives 0.37% (n = 350,000). AID 504577; in the data active = response mostly above about 7.3%, no sharp cut-off; inactive = mostly below about 5.4%; note: actives read high
The depositor's hits bear a star; . = no result shown; [ ] = dose if it differs, or a comment. Most compounds without a hit are left out; they make up all but 2.2% or so of the library.

SMILES	GalR3 antag	GAA850 FXN act	NR2E3 ag-1	HIV Env fusion	NR2E3 ag-2	V-ATPase pHluor
O=C(c1ccccc1)c1ccc(OCC(O)CN2CCCCC2)cc1 (stereo not drawn)	-6	-2	-6	-7	1	2
C#CCn1c(S(=O)(=O)Cc2ccc(C)cc2)nc(-c2ccccc2)c1-c1ccccc1	-7	-3	-18	146*	2	-2
Cc1cccc(C(=O)c2cnc3ccccc3c2-c2ccccc2)c1	-4	1	5	73*	-4	1
CC[C@@]1(O)C(=O)OCc2c1cc1n(c2=O)Cc2cc3c(CN(C)C)c(O)ccc3nc2-1	.	-13	44	.	14	3
Cc1cc(CN(C)C(=O)CC2C(=O)NCCN2Cc2c(F)cccc2Cl)n[nH]1 (stereo not drawn)	-6	-2	-33	65*	-1	-2
O=C(O)c1cc(NC(=O)c2ccc([N+](=O)[O-])cc2)cc(NC(=O)c2ccc([N+](=O)[O-])cc2)c1	-9	0	-30	17	1	-4
C[C@H](CO)N1C[C@H](C)[C@H](CN(C)C(=O)Nc2cccc3ccccc23)Oc2ccc(NC(=O)Nc3ccc(C(F)(F)F)cc3)cc2C1=O	.	.	.	56*[16.7 µM]	.	.
COc1ccccc1NC(=O)c1cc2cc(Br)ccc2cc1O	-10	-3	-28	57*	19	7
c1ccc2oc(-c3[nH]ncc3CN3CCSCC3)cc2c1	-6	1	-16	37	1	-1
C[C@@H]1CN([C@@H](C)CO)C(=O)c2cccc(NC(=O)Nc3ccc(F)cc3)c2O[C@H]1CN(C)S(=O)(=O)c1cn(C)cn1	.	.	.	-23[16.7 µM]	.	.
CCc1ccccc1NC1=NCC(=O)N1Cc1ccccc1	0	3	-7	-53	-4	16*
CC(O)(CS(=O)(=O)Cc1cccc(C(F)(F)F)c1)C(=O)Nc1cccc(C(F)(F)F)c1 (stereo not drawn)	-7	0	-13	59*	1	2
Cc1cc(C(N)=O)c2ccccc2n1	-7	-1	5	-2	1	0
COc1cccc(S(=O)(=O)N(C)C[C@@H]2OCc3ccccc3-c3c(n(C)c4ccccc34)C(=O)N([C@H](C)CO)C[C@@H]2C)c1	.	.	.	55*[16.7 µM]	.	.
O=c1[nH]c(=S)[nH]c2c1C(c1ccc(Br)cc1)c1c([nH]c(=S)[nH]c1=O)O2	-10	0	-51	7	7	147*
C[C@@]12C(=O)N(Cc3ccco3)CC(=O)N1[C@H]1c3ccccc3OC[C@@H]1[C@@H]2c1ccccc1	-7	2	-34	84*	.	3
CCS(=O)(=O)Nc1ccc2c(c1)C(=O)N(C)[C@H]1CC[C@@H](CC(=O)N3CCN(C)CC3)O[C@H]1CO2	.	.	.	-7[16.7 µM]	.	.
O=C(Nc1nccs1)c1ccc(S(=O)(=O)NCc2cccs2)cc1	-7	3	-5	.	5	2
CCC/C=C/c1ccc(CN2C(CC(C)C)C(=O)N(Cc3cn(CC4CCCCC4)nn3)CCS2(=O)=O)cc1 (stereo not drawn)	-4	7	4	89*	.	-4
C[C@H]1CN([C@@H](C)CO)C(=O)c2cccc(NC(=O)NC3CCCCC3)c2O[C@@H]1CN(C)CC1CC1	.	.	.	-3[16.7 µM]	.	.
C[C@@H]1CCCCO[C@@H](CN(C)C(=O)Nc2cccc3ccccc23)[C@H](C)CN([C@@H](C)CO)C(=O)c2cc(NC(=O)Nc3ccc(F)cc3)ccc2O1	.	.	.	8[16.7 µM]	.	.
COc1ccccc1C(=O)NCCC(=O)NC1CCCC(C)C1C (stereo not drawn)	-5	2	-11	58*	-2	9
CC(C)NC(=O)Nc1cccc2c1O[C@H](CN(C)S(=O)(=O)c1cccs1)[C@@H](C)CN([C@@H](C)CO)C2=O	.	.	.	-108[16.7 µM]	.	.
CC(C)NC(=O)Nc1ccc2c(c1)C(=O)N([C@H](C)CO)C[C@H](C)[C@@H](CN(C)C(=O)Nc1ccc(C(F)(F)F)cc1)OCCCC[C@H](C)O2	.	.	.	44[16.7 µM]	.	.
Cc1csc(N(C)C(=O)CSc2nnc(COc3cccc4ccccc34)o2)n1	-5	-2	-7	105*	0	2
CCN(CC)S(=O)(=O)c1cc([N+](=O)[O-])ccc1NNC(=O)Nc1ccc(F)cc1	-5	3	-1	57*	-1	8
CCCCc1nnc(NC(=O)CSc2nc(O)c(-c3ccccc3)c(=O)[nH]2)s1	-6	2	1	2	3	1
COc1ccc2[nH]c(=O)c(CN(Cc3nnnn3Cc3ccccc3)CC3CCCO3)cc2c1 (stereo not drawn)	-3	4	2	112*	4	-3
